Assay results: ChEMBL document CHEMBL4513216, “Probing the Open Global Health Chemical Diversity Library for Multistage-Active Starting Points for Next-Generation Antimalarials” (ACS Infect Dis, 2020)

Experiment: Toxicity liver stage against HepG2, at 10uM
Format: cell-based
Design: test concentration 10 uM, cell line HepG2-A16-CD81EGFP
Conditions: human, HepG2-A16-CD81EGFP cells; read-out: INHIBITION
How it was run: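 Uninfected HepG2-A16-CD81EGFP cells, 3 × 10^3 per well, 1536-well, plated on prespotted compound at 10 μM final, parasite-free screening media added to match infected plates; puromycin 10 μM positive, DMSO 0.5% negative; run in parallel with 48 h PbLuc assay at 37 °C, 5% CO2; viability by CellTiter-Glo luminescence, normalized to controls.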

CCc1c(C)nc2n(c1=O)CC(C(=O)Nc1ccccc1C)CS2 (centres undefined)
cytotoxicity at 10 µM: -1.38%

COc1cc(N2C[C@H]3CN(CC(=O)N(C)C)C(=O)[C@H]3C2)ncn1
cytotoxicity at 10 µM: 96.6%

CN(C)C[C@H]1C[C@@H]2CN(C(=O)c3ccco3)C[C@@H]2O1
cytotoxicity at 10 µM: -5.77%

O=C(N1CCOCC1)N1C[C@@H]2OCCN(C(=O)c3ccco3)[C@@H]2C1
cytotoxicity at 10 µM: -135%

Cc1ccc(N2CCCc3sc(C(=O)NCc4ccncc4)nc32)nn1
cytotoxicity at 10 µM: 14.6%

O=C(C[C@@H]1COC[C@H]2CN(C3CCOCC3)C[C@@H]12)Nc1cnccn1
cytotoxicity at 10 µM: 12%

CCc1nc(NCc2ccccn2)c2c(n1)c(C)nn2C
cytotoxicity at 10 µM: 8.92%

Cc1ccc(NC(=O)N2CCN(Cc3ccccn3)CC2)cc1Cl
cytotoxicity at 10 µM: -7.21%

Cc1nn(CCNc2ncnc3c2NC(=O)CN3)c(C)c1Cl
cytotoxicity at 10 µM: 10.5%

Cc1nn(C)c(C)c1CN(C)C(=O)c1cc(C(F)(F)F)n(C)n1
cytotoxicity at 10 µM: -0.65%

COc1ccc([C@@H]2NC(=O)N[C@H]3OCCC[C@H]32)cc1
cytotoxicity at 10 µM: 1.49%

CCn1nc(C)c2nnn(CC(=O)Nc3cccc(C)c3)c(=O)c21
cytotoxicity at 10 µM: 10.1%

Cc1nc[nH]c1CN(Cc1ccc(F)cc1)C1CC(C)(C)NC(C)(C)C1
cytotoxicity at 10 µM: 0.92%

CC(=O)NCC(=O)NCC1(O)CCN(c2cnccn2)C1 (centres undefined)
cytotoxicity at 10 µM: 7.89%

CN(C)C(=O)CN1CCCC(Cc2ccc(N3CCCC3)nn2)C1 (centres undefined)
cytotoxicity at 10 µM: 3.77%

Cc1cc2c(=O)n3c(nc2s1)CCN(C(=O)c1cnn(C)c1C)CC3
cytotoxicity at 10 µM: 0.359%

CCN(Cc1cc(Br)ccc1F)C(=O)C(C)NC(N)=O (centres undefined)
cytotoxicity at 10 µM: 11.6%

CC(=O)Nc1cccc(CN2CCN(C3=NCC(C)(C)S3)CC2)c1
cytotoxicity at 10 µM: 0.955%

CC(CNC(=O)CCc1ccco1)N1CCc2sccc2C1 (centres undefined)
cytotoxicity at 10 µM: 4.35%

NS(=O)(=O)c1cnn(CC(=O)Nc2c(Cl)cccc2Cl)c1
cytotoxicity at 10 µM: -7.2%

COC(=O)C(NC(=O)c1ccc(C)cc1C)c1cccnc1 (centres undefined)
cytotoxicity at 10 µM: -41.9%

CC1COC2(CCN(C(=O)c3ncoc3C(C)C)CC2)O1 (centres undefined)
cytotoxicity at 10 µM: 1.15%

CN(C(=O)C1CC(=O)N(CCc2ccccc2)C1)c1nccs1 (centres undefined)
cytotoxicity at 10 µM: 9.89%

CCOCC(=O)NCC1(NC(C)c2ccccc2)CCOCC1 (centres undefined)
cytotoxicity at 10 µM: -8.01%

COc1ccc2oc(C(C)NC(=O)NCC(C)(C)C(N)=O)c(C)c2c1 (centres undefined)
cytotoxicity at 10 µM: -9.51%

CCS(=O)(=O)N1CCCC(c2nc3ccccc3n2C(C)C)C1 (centres undefined)
cytotoxicity at 10 µM: -6.11%

CSc1ccc(S(=O)(=O)NC2CNC(=O)C2)cc1 (centres undefined)
cytotoxicity at 10 µM: -2.46%

O=C(NCCSCc1cccs1)C1CCCN(C(=O)N2CCCC2)C1 (centres undefined)
cytotoxicity at 10 µM: -13.6%

CSc1ccc(NCC(=O)Nc2c(C)nn(C)c2C)cc1F
cytotoxicity at 10 µM: 10.7%

CCC(NCc1cc[nH]n1)c1nc(C(F)(F)F)cs1 (centres undefined)
cytotoxicity at 10 µM: 6.12%

Cc1noc(C2CCCN(CC(=O)N3CCc4ccccc4C3)C2)n1 (centres undefined)
cytotoxicity at 10 µM: -19.3%

O=C(Nc1cccc(OCC(F)F)n1)c1ccncc1F
cytotoxicity at 10 µM: -3.33%

Cc1cc(C)n(C2CN(CC(=O)NCc3ccccn3)C2)n1
cytotoxicity at 10 µM: -2.92%

COC(=O)C(NC(=O)COC1CCCCC1)c1ccccc1 (centres undefined)
cytotoxicity at 10 µM: -21.4%

CC(C)(C)c1ccc(S(=O)(=O)CCN2CCNC(=O)CC2)cc1
cytotoxicity at 10 µM: -5.41%

O=S(=O)(Cc1c(F)cccc1F)NCCOc1cccnc1
cytotoxicity at 10 µM: -39.7%

COc1ccc(C(C)N2CCC(OC)CC2)cc1Cl (centres undefined)
cytotoxicity at 10 µM: -53.2%

CC1CCCN(c2ccccc2OCC(=O)NC2CC2)C1 (centres undefined)
cytotoxicity at 10 µM: 10.1%

CCN(Cc1noc(CC(C)C)n1)Cc1ccccc1C
cytotoxicity at 10 µM: -50.8%

Cc1nn(C)c(Cl)c1C1CCCN1c1ncnc2sccc12 (centres undefined)
cytotoxicity at 10 µM: 20.8%

Cc1nc(COC[C@@]23CCC[C@@H]2CN(Cc2cnn(C)c2)C3)cs1
cytotoxicity at 10 µM: -101%

CCC1=NC2(CCC(C(=O)Nc3ccc(F)cc3)CC2)C(=O)N1C (centres undefined)
cytotoxicity at 10 µM: 2.26%

CC(=O)N1C[C@H](NC(=O)c2cscn2)[C@@H]2OCCC[C@@H]21
cytotoxicity at 10 µM: 2.88%

COCC1CN(C(=O)c2cccn2C)Cc2nccn2C1 (centres undefined)
cytotoxicity at 10 µM: 6.92%

CN(C)c1nccc(-c2c[nH][nH]c2=O)n1
cytotoxicity at 10 µM: -1.25%

CNCC[C@H]1CC(C)(C)Oc2ccc(OC)cc21
cytotoxicity at 10 µM: 0.942%

Cc1ncc(-c2ccnc(SCCN)n2)c(-c2ccco2)n1
cytotoxicity at 10 µM: -14.8%

Cc1cc(CN(C)C(=O)c2cc(COc3ccccc3)[nH]n2)n[nH]1
cytotoxicity at 10 µM: 5.76%

Cc1cccc(C)c1OCC(C)Nc1nc(N)nc2c1CCNC2 (centres undefined)
cytotoxicity at 10 µM: 5.75%

CNC(=O)c1cc2c(s1)CCN(C(=O)CCC1CCCN(C)C1)C2 (centres undefined)
cytotoxicity at 10 µM: -29.3%

CCOc1cccc(C2CC(=O)NCc3nc(N)sc32)c1 (centres undefined)
cytotoxicity at 10 µM: -9.23%

CC(C)CN1CC(c2nc(-c3cccc(F)c3)c[nH]2)CC1=O (centres undefined)
cytotoxicity at 10 µM: 4.52%

Cc1ccc(CN(C)C(=O)c2cc(Cn3ccnc3C(C)C)[nH]n2)o1
cytotoxicity at 10 µM: 0.073%

COc1cc(NCCCSc2nnc(C)s2)ncn1
cytotoxicity at 10 µM: 20.6%
